The test system of assay [1] is MCF7. Briefly: Cytotoxicity against human MCF7 cells assessed as cell surviving fraction at 50 uM after 48 hrs by SRB assay. The assay is classed as functional. Put shortly: (§1)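 MCF7 cells were seeded at 10⁴ cells/well and allowed to attach for 24 h. Compounds in DMSO were added at 10, 25, 50 and 100 µM, in triplicate wells, for 48 h at 37 °C under 5% CO₂. Cells were fixed and stained 30 min with 0.4% SRB in 1% acetic acid, and dye was recovered in Tris-EDTA for absorbance. IC50 came from the surviving-fraction curve; values are means of three experiments ± SE.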
In general terms: Sulforhodamine B stains cellular protein and so reports cell mass.

Assay [2] relates to MCF7. Briefly: Cytotoxicity against human MCF7 cells assessed as cell surviving fraction at 100 uM after 48 hrs by SRB assay. The assay is classed as functional. Put shortly:
as §1

In assay [3] the test system is MCF7. Briefly: Cytotoxicity against human MCF7 cells assessed as cell surviving fraction at 25 uM after 48 hrs by SRB assay. It is filed as functional. Put shortly: as §1
Assay [4] deals with MCF7. Briefly: Cytotoxicity against human MCF7 cells assessed as cell surviving fraction at 10 uM after 48 hrs by SRB assay. It is filed as functional. In short, it runs like this:
as §1

Assay [5] relates to MCF7. Briefly: Cytotoxicity against human MCF7 cells after 48 hrs by SRB assay. It is filed as functional, cell-based. Put shortly: as §1
The mark [6] stands for this setting: Homo sapiens, MCF7, 48 h, read-out: IC50.

As usually defined, the IC50 is the concentration needed to halve the response being measured.

Take `C/C(=N\NC(=O)c1sc2c(c1N)CCCC2)c1ccc(S(=O)(=O)N2CCCCC2)cc1`: the Activity is 0.621 in assay [1], 0.558 in assay [2], 0.994 in assay [3] and 0.971 in assay [4]. Also, the IC50 in assay [5] (setting [6]) was found to be 87.8 µM.

As to `CCOC(=O)c1c(-c2ccc(Cl)cc2)c(C#N)c(=O)n(/N=C(\C)c2ccc(S(=O)(=O)N3CCCCC3)cc2)c1N`, the Activity in assay [1] stood at 0.622; in assay [2], 0.553; in assay [3] it was 0.723; in assay [4], 0.818. Moreover, in assay [5] (setting [6]), the half-maximal inhibitory concentration (IC50) came out at 20.6 µM.

In the case of `CCOC(=O)c1c(-c2ccc(N(C)C)cc2)c(C#N)c(=O)n(/N=C(\C)c2ccc(S(=O)(=O)N3CCCCC3)cc2)c1N`, the Activity in assay [1] came to 0.557; in assay [2] it was 0.407; in assay [3], 0.745; in assay [4], 0.861. Moreover, the IC50 in assay [5] (setting [6]) was 34.4 µM.

Take `CCOC(=O)c1c(-c2ccc(C)cc2)c(C#N)c(=O)n(/N=C(\C)c2ccc(S(=O)(=O)N3CCCCC3)cc2)c1N`: the Activity is listed as 0.652 in assay [1], 0.581 in assay [2], 0.677 in assay [3] and 0.911 in assay [4]. Also, the 50% inhibitory concentration (IC50) in assay [5] (setting [6]) is 37.9 µM.

Take `C/C(=N\NC(=O)c1sc(=S)n(-c2ccccc2)c1N)c1ccc(S(=O)(=O)N2CCCCC2)cc1`: the Activity in assay [1] is 0.557; in assay [2], 0.407; in assay [3] it was 0.745; in assay [4], 0.861. Also, in assay [5] (setting [6]), the IC50 is 60.1 µM.

As for `C/C(=N\n1c(O)cc(N)c(C#N)c1=O)c1ccc(S(=O)(=O)N2CCCCC2)cc1`, the Activity is given as 0.433 in assay [1], 0.437 in assay [2], 0.54 in assay [3] and 0.748 in assay [4]. In addition, in assay [5] (setting [6]), the IC50 came to 74.6 µM.

In the case of `C/C(=N\n1c(N)cc(N)c(C#N)c1=O)c1ccc(S(=O)(=O)N2CCCCC2)cc1`, the Activity in assay [1] amounted to 0.416; in assay [2] it was 0.394; in assay [3], 0.298; in assay [4], 0.371. In assay [5] (setting [6]), the IC50 turned out to be 36.4 µM.

Consider `CCOC(=O)c1c(-c2ccc(O)cc2)c(C#N)c(=O)n(/N=C(\C)c2ccc(S(=O)(=O)N3CCCCC3)cc2)c1N`, for which the Activity in assay [1] turned out to be 0.681; in assay [2], 0.641; in assay [3] it was 0.647; in assay [4] it was 0.925. For the same molecule, the 50% inhibitory concentration (IC50) in assay [5] (setting [6]) was found to be 25.5 µM.

Consider `CCOC(=O)c1c(-c2ccc(O)c(OC)c2)c(C#N)c(=O)n(/N=C(\C)c2ccc(S(=O)(=O)N3CCCCC3)cc2)c1N`, for which the Activity in assay [1] was 0.621; in assay [2] it was 0.478; in assay [3], 0.694; in assay [4] it was 0.921. In assay [5] (setting [6]), the IC50 was 38.7 µM.

`CCOC(=O)c1c(N)sc(C(=O)N/N=C(\C)c2ccc(S(=O)(=O)N3CCCCC3)cc2)c1N`: the Activity came out at 0.981 in assay [1], 0.841 in assay [2], 0.947 in assay [3] and 1.925 in assay [4]. For the same molecule, the half-maximal inhibitory concentration (IC50) result in assay [5] (mcf7) is given as “Not Active”.

With `COc1cccc2c1C(=O)c1c(O)c3c(c(O)c1C2=O)C[C@@](O)(C(=O)CO)C[C@@H]3O[C@H]1C[C@H](N)[C@H](O)[C@H](C)O1` [DOXORUBICIN], the Activity in assay [1] was determined as 0.461; in assay [2], 0.494; in assay [4], 0.721. The half-maximal inhibitory concentration (IC50) in assay [5] (setting [6]) came to 32 µM.

As to `C/C(=N\NC(=O)c1sc(N)c(C#N)c1N)c1ccc(S(=O)(=O)N2CCCCC2)cc1`, the Activity in assay [1] is 0.451; in assay [2], 0.406; in assay [3] it was 0.507; in assay [4], 0.588. Moreover, in assay [5] (setting [6]), the IC50 was found to be 49.3 µM.

Consider `C/C(=N\NC(=O)CC#N)c1ccc(S(=O)(=O)N2CCCCC2)cc1`, for which the Activity in assay [1] is recorded as 0.44; in assay [2], 0.511; in assay [3], 0.666; in assay [4], 0.944. In assay [5] (setting [6]), the half-maximal inhibitory concentration (IC50) was found to be 44.2 µM.

Turning to `C/C(=N\NC(=O)c1sc2c(c1N)CCC2)c1ccc(S(=O)(=O)N2CCCCC2)cc1`, the Activity in assay [1] came to 0.552; in assay [2] it was 0.375; in assay [3], 0.857; in assay [4], 0.942. In assay [5] (setting [6]), the IC50 was 75.3 µM.

In the case of `CCOC(=O)c1c(-c2ccc(OC)cc2)c(C#N)c(=O)n(/N=C(\C)c2ccc(S(=O)(=O)N3CCCCC3)cc2)c1N`, the Activity in assay [1] was found to be 0.452; in assay [2], 0.375; in assay [3], 0.657; in assay [4], 0.972. Also, the IC50 in assay [5] (setting [6]) was 51.2 µM.
